Data as given in ChEMBL document CHEMBL4145675, “2-Phenylquinoline S. aureus NorA Efflux Pump Inhibitors: Evaluation of the Importance of Methoxy Group Introduction” (J Med Chem, 2018).
Values after ≈ are worked out from the molar mass of the structure shown.

Key:
[1] = target: T1, Multidrug export protein MepA (Staphylococcus aureus (strain NCTC 8325)) (UniProt Q2G140); assay: Inhibition of MepA in Staphylococcus aureus SA-K2886 assessed as synergistic potentiation of EtBr-induced antimicrobial activity by measuring […] at 1.56 ug/ml by microdilution method based Checkerboard assay (reference value: 25 ug/ml)
T1 sequence (whole entry): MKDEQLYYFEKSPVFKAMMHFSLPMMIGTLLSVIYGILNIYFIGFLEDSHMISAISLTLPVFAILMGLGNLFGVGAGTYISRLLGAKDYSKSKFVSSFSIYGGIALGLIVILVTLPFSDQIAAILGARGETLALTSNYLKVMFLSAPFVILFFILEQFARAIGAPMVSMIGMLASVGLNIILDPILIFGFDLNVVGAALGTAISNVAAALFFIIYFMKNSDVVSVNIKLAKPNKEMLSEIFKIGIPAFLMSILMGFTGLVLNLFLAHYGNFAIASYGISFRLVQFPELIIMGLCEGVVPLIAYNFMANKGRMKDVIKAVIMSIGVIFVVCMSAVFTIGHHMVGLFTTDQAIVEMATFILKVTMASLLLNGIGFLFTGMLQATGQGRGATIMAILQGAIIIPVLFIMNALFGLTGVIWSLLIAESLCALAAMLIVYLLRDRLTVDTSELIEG
Method in brief: (§1)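 Checkerboard combination of EtBr with compound, using broth microdilution MICs. SA-K2886 (norA-deleted, pALC2073-mepA) and SA-K2885 (norA-deleted, empty pALC2073) were run with 0.05 µg/mL tetracycline in all experiments to induce the xyl/tetO promoter.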

[2] = tested on: Staphylococcus aureus; assay: Antimicrobial activity against mepA deficient Staphylococcus aureus SA-K2885 by microdilution method; format: organism-based; conditions: in vivo
Method in brief: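 CLSI broth microdilution MIC of the compound alone in norA-deleted strains. SA-K2885 carries empty pALC2073 and SA-K2886 carries pALC2073-mepA (xyl/tetO promoter). 0.05 µg/mL tetracycline was present throughout to induce.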

[3] = tested on: Staphylococcus aureus; assay: Antimicrobial activity against NorA deficient Staphylococcus aureus SA-K1902 by microdilution method; format: organism-based; conditions: in vivo
Method in brief: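 CLSI broth microdilution MIC of the compound alone. Strains: SA-K1902 (norA deleted), SA-K2378 (SA-K1902 carrying norA plus its promoter on multicopy plasmid pCU1), SA-1199B (norA overexpressing, GrlA A116E).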

[4] = target: Cytochrome P450 3A4 (Homo sapiens, UniProt P08684); assay: (§2) Inhibition of human recombinant CYP3A4 at 10 uM using beetle D-luciferin as substrate by CYP450-Glo assay; format: ADME; conditions: recombinant enzyme, 10 µM
Chain of Cytochrome P450 3A4 (P08684 whole entry): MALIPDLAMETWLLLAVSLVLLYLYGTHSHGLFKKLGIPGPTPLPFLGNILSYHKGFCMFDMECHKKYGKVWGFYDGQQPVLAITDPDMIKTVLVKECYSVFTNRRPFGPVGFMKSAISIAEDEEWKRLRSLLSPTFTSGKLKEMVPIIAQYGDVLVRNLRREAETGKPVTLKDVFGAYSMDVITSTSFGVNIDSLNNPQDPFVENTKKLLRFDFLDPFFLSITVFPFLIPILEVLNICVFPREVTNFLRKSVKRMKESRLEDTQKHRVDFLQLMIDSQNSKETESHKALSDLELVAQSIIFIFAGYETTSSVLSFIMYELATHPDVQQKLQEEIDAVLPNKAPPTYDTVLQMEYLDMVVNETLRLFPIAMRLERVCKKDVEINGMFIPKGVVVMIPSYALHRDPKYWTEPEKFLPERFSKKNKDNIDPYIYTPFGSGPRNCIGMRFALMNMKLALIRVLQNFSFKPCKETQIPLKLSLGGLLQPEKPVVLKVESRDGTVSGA
Method in brief: (§3)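 Luminescent P450-Glo assay in which recombinant human CYP3A4 or CYP2D6 converts a beetle D-luciferin derivative to D-luciferin. Compound was tested at 1 and 10 µM.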

[5] = target: Quinolone resistance protein NorA (Staphylococcus aureus, UniProt P0A0J7, A116E); assay: Inhibition of NorA in Staphylococcus aureus SA-1199B expressing GrlA A116E mutant assessed as reduction in EtBr efflux incubated for 5 mins by fluorescence based assay
Method in brief: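 Cells were grown overnight in cation-supplemented Mueller-Hinton broth at 35 °C and subcultured to OD600 0.7–0.8. They were loaded at OD600 0.8 with 25 µM EtBr plus 100 µM CCCP (final) for 20 min at room temperature. Cells were then resuspended in fresh broth with or without compound, 50 µM for the single-point screen or a concentration series for IC50. Fluorescence (ex 485/em 645 nm) was read for 5 min. Inhibition was calculated from the fluorescence decrease versus untreated cells. Biological triplicate, each run twice.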

[6] = Drug metabolism in mouse liver microsomes assessed as compound demethylation at 50 uM in presence of NADPH regenerating system incubated for 120 mins by UPLC/MS analysis; format: ADME, microsome; conditions: 2 h, in the assay text read “hydroxylation and ring opening” for “demethylation”
Method in brief: (§4)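 1 mg/mL mouse liver microsomes in 0.1 M Tris-HCl pH 7.4 with test compound at 50 µM, DMSO up to ~3%. Preincubated 5 min at 37 °C, then started with NADPH regeneration system. Stopped at 120 min with cold methanol and centrifuged. Supernatant analysed by UPLC/MS (ESI, tandem quadrupole).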

[7] = Metabolic stability in mouse liver microsomes assessed as parent compound remaining at 50 uM in presence of NADPH regenerating system incubated for 120 mins by UPLC/MS analysis; format: ADME, microsome; conditions: read-out: Stability; method in brief: as §4
[8] = Drug metabolism in mouse liver microsomes assessed as oxidation at open piperidine ring or at hydroxylate at 50 uM in presence of NADPH regenerating system incubated for 120 mins by UPLC/MS analysis; format: ADME, microsome; conditions: 2 h; method in brief: as §4
[9] = Selectivity index, ratio of CC50 for human THP1 cells to inhibition of NorA in Staphylococcus aureus SA-1199B expressing GrlA A116E mutant assessed as minimal potentiating drug concentration causing 8 fold reduction in ciprofloxacin MIC by microdilution method based Checkerboard assay; format: toxicity; conditions: read-out: Selectivity Index
Method in brief: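 CC50 cells (HepG2 for […], THP-1 for […]) were grown to confluence in RPMI 1640 with 10% FCS, penicillin and streptomycin. They were exposed 24 h at 37 °C to 0–250 µg/mL. Viability was read by ATP bioluminescence, triplicate. CC50 is the concentration reducing cell number 50% versus untreated.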

[10] = tested on: Staphylococcus aureus; assay: Induction of membrane depolarization in Staphylococcus aureus SA-1199B expressing wild type norA at 1 to 10 ug/ml incubated for 30 mikns by DiOC2(3) fluorescent probe based cytofluorimetry; format: organism-based; conditions: in vivo
Method in brief: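 SA-1199B was grown in MHB at 37 °C to OD600 0.6, washed, and diluted to 1×10^6 CFU/mL in filtered PBS. DiOC2(3) was added at 30 µM final, and compound at 1, 5 or 10 µg/mL for 30 min. CCCP 5 µM final served as positive control. Flow cytometry with 488 nm excitation gave a red/green ratio normalized to the DiOC2(3) blank, expressed as % depolarized versus drug-free control.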

[11] = Cytotoxicity in human THP1 cells assessed as reduction in cell viability incubated for 24 hrs by ATP bioluminescence assay; format: cell-based, THP-1
Method in brief: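 Cells were grown to confluence overnight in RPMI 1640 with 10% heat-inactivated fetal calf serum, penicillin and streptomycin. Monolayers were exposed for 24 h at 37 °C to scalar concentrations (0-250 µg/mL). Viability was read by ATP bioluminescence, each concentration in triplicate. CC50 is the concentration reducing cell number by 50% versus untreated controls.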

[12] = target: CYP3A4 (Homo sapiens, UniProt P08684); assay: as §2; format: ADME; conditions: recombinant CYP3A4, probe beetle D-luciferin; method in brief: as §3
Chain of CYP3A4 (P08684 whole entry): as above

[13] = Drug metabolism in mouse liver microsomes assessed as compound oxidation at 50 uM in presence of NADPH regenerating system incubated for 120 mins by UPLC/MS analysis; format: ADME, microsome; conditions: 2 h; method in brief: as §4
[14] = target: T1, Multidrug export protein MepA (Staphylococcus aureus (strain NCTC 8325)); assay: Inhibition of MepA in Staphylococcus aureus SA-K2886 assessed as synergistic potentiation of EtBr-induced antimicrobial activity by measuring […] at 3.13 ug/ml by microdilution method based Checkerboard assay (reference value: 25 ug/ml); method in brief: as §1
[15] = Drug metabolism in mouse liver microsomes assessed as compound hydroxylation at 50 uM in presence of NADPH regenerating system incubated for 120 mins by UPLC/MS analysis; format: ADME, microsome; conditions: 2 h; method in brief: as §4

Structure (SMILES)	MIC [1] [µg/mL]	MIC [2] [µg/mL]	MIC [3] [µg/mL]	inhibition (INH) [4]	IC50 [5] [µM]	Drug metabolism [6]	remaining at 2 h, 50 µM [7] [%]	Drug metabolism [8]	selectivity ratio [9]	Activity [10]	CC50 at 24 h [11] [µg/mL]	inhibition at 10 µM [12] [%]	Drug metabolism [13]	MIC [14] [µg/mL]	Drug metabolism [15]
CCCOc1ccc(-c2cc(OCCN3CCCCC3)c3cc(OC)ccc3n2)cc1	< 1.56	12.5 (≈ 29.7 µM)	25 (≈ 59.4 µM)	Not Active	4.2	Metabolite_Detected	> 90	Metabolite_Detected	> 128	Dose-dependent effect	> 100	–	–	–	–
CCCOc1ccc(-c2cc(OCCN3CCc4cc(OC)c(OC)cc4C3)c3cc(OC)c(OC)cc3n2)cc1	–	100 (≈ 179 µM)	100 (≈ 179 µM)	–	1.1	–	62	–	–	Dose-dependent effect	37 (≈ 66.2 µM)	≤ 60	Metabolite_Detected	< 1.56	Metabolite_Detected
